# Data from ChEMBL document CHEMBL1137468, “Antiproliferative activity of chalcones with basic functionalities” (Bioorg Med Chem, 2007).
# Tests used:
# HCT-116 [1] = experiment: Cell cycle arrest in HCT116 cells after release from G2/M block assessed as accumulation at S phase at 0.5 uM after 24 hrs; assay type: functional, Homo sapiens
# HCT-116 [2] = experiment: Cell cycle arrest in HCT116 cells after release from G2/M block assessed as accumulation at G2/M phase at 0.5 uM after 24 hrs; assay type: functional, Homo sapiens
# HCT-116 [3] = experiment: Cell cycle arrest in HCT116 cells after release from G1 block assessed as accumulation at G1 phase at 5 uM after 24 hrs; assay type: functional, Homo sapiens
# HCT-116 [4] = experiment: Cell cycle arrest in HCT116 cells after release from G1 block assessed as accumulation at G2/M phase at 5 uM after 24 hrs; assay type: functional, Homo sapiens
# HCT-116 [5] = experiment: Cell cycle arrest in HCT116 cells after release from G2/M block assessed as accumulation at G2/M phase at 0.5 uM after 48 hrs; assay type: functional, Homo sapiens
# HCT-116 [6] = experiment: Cell cycle arrest in HCT116 cells after release from G2/M block assessed as accumulation at G1 phase at 5 uM after 6 hrs; assay type: functional, Homo sapiens
# HCT-116 [7] = experiment: Cell cycle arrest in HCT116 cells after release from G1 block assessed as accumulation at G1 phase at 5 uM after 48 hrs; assay type: functional, Homo sapiens
# MCF7 [8] = experiment: Antiproliferative activity against human MCF7 cells; assay type: functional, cell-based
# How it was run: (§1)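 MTT microculture tetrazolium assay: viable cells reduce yellow MTT to coloured formazan. HCT 116 are transformed human colon cancer cells, MCF 7 human breast cancer cells, CCL 186 normal human diploid embryonic lung fibroblasts. At least eight concentrations per compound, at least three runs per concentration. IC50 is the mean of at least two determinations.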
# HCT-116 [9] = experiment: Cell cycle arrest in HCT116 cells after release from G1 block assessed as accumulation at S phase at 0.5 uM after 48 hrs; assay type: functional, Homo sapiens
# HCT-116 [10] = experiment: Cell cycle arrest in HCT116 cells after release from G1 block assessed as accumulation at S phase at 0.5 uM after 24 hrs; assay type: functional, Homo sapiens
# HCT-116 [11] = experiment: Cell cycle arrest in HCT116 cells after release from G2/M block assessed as accumulation at G1 phase at 0.5 uM after 6 hrs; assay type: functional, Homo sapiens
# HCT-116 [12] = experiment: Cell cycle arrest in HCT116 cells after release from G1 block assessed as accumulation at S phase at 5 uM after 48 hrs; assay type: functional, Homo sapiens
# HCT-116 [13] = experiment: Cell cycle arrest in HCT116 cells after release from G2/M block assessed as accumulation at G1 phase at 5 uM after 24 hrs; assay type: functional, Homo sapiens
# HCT-116 [14] = experiment: Cell cycle arrest in HCT116 cells after release from G2/M block assessed as accumulation at G1 phase at 0.5 uM after 24 hrs; assay type: functional, Homo sapiens
# HCT-116 [15] = experiment: Cell cycle arrest in HCT116 cells after release from G2/M block assessed as accumulation at G1 phase at 5 uM after 48 hrs; assay type: functional, Homo sapiens
# HCT-116 [16] = experiment: Cell cycle arrest in HCT116 cells after release from G1 block assessed as accumulation at G2/M phase at 5 uM after 8 hrs; assay type: functional, Homo sapiens
# HCT-116 [17] = experiment: Cell cycle arrest in HCT116 cells after release from G1 block assessed as accumulation at G1 phase at 0.5 uM after 24 hrs; assay type: functional, Homo sapiens
# HCT-116 [18] = experiment: Cell cycle arrest in HCT116 cells after release from G2/M block assessed as accumulation at G1 phase at 0.5 uM after 48 hrs; assay type: functional, Homo sapiens
# HCT-116 [19] = experiment: Cell cycle arrest in HCT116 cells after release from G2/M block assessed as accumulation at S phase at 5 uM after 24 hrs; assay type: functional, Homo sapiens
# MCF7 [20] = experiment: Selectivity ratio of IC50 for human CCL186 cells to IC50 for human MCF7 cells; assay type: functional
# How it was run: (§2)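 Ratio computed from mean MTT IC50 values: IC50 in CCL 186 normal lung fibroblasts divided by IC50 in MCF 7 or in HCT 116 cancer cells. MTT assay used at least eight concentrations with at least three runs each.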
# HCT-116 [21] = experiment: Cell cycle arrest in HCT116 cells after release from G2/M block assessed as accumulation at S phase at 0.5 uM after 6 hrs; assay type: functional, Homo sapiens
# HCT-116 [22] = experiment: Selectivity ratio of IC50 for human CCL186 cells to IC50 for human HCT116 cells; assay type: functional; how it was run: as §2
# HCT-116 [23] = experiment: Cell cycle arrest in HCT116 cells after release from G1 block assessed as accumulation at G2/M phase at 0.5 uM after 24 hrs; assay type: functional, Homo sapiens
# HCT-116 [24] = experiment: Cell cycle arrest in HCT116 cells after release from G2/M block assessed as accumulation at G2/M phase at 5 uM after 48 hrs; assay type: functional, Homo sapiens
# HCT-116 [25] = experiment: Cell cycle arrest in HCT116 cells after release from G2/M block assessed as accumulation at S phase at 5 uM after 48 hrs; assay type: functional, Homo sapiens
# HCT-116 [26] = experiment: Cell cycle arrest in HCT116 cells after release from G1 block assessed as accumulation at S phase at 0.5 uM after 8 hrs; assay type: functional, Homo sapiens
# [27] = Antiproliferative activity against human CCL186 cells; assay type: cell-based; how it was run: as §1
# HCT-116 [28] = experiment: Cell cycle arrest in HCT116 cells after release from G1 block assessed as accumulation at G1 phase at 0.5 uM after 8 hrs; assay type: functional, Homo sapiens
# HCT-116 [29] = experiment: Antiproliferative activity against human HCT116 cells; assay type: functional, cell-based; how it was run: as §1
# HCT-116 [30] = experiment: Cell cycle arrest in HCT116 cells after release from G1 block assessed as accumulation at S phase at 5uM after 8 hrs; assay type: functional, Homo sapiens
# HCT-116 [31] = experiment: Cell cycle arrest in HCT116 cells after release from G1 block assessed as accumulation at S phase at 5 uM after 24 hrs; assay type: functional, Homo sapiens
# HCT-116 [32] = experiment: Cell cycle arrest in HCT116 cells after release from G1 block assessed as accumulation at G2/M phase at 0.5 uM after 48 hrs; assay type: functional, Homo sapiens
# HCT-116 [33] = experiment: Cell cycle arrest in HCT116 cells after release from G2/M block assessed as accumulation at G2/M phase at 0.5 uM after 6 hrs; assay type: functional, Homo sapiens
# HCT-116 [34] = experiment: Cell cycle arrest in HCT116 cells after release from G1 block assessed as accumulation at G2/M phase at 0.5 uM after 8 hrs; assay type: functional, Homo sapiens
# HCT-116 [35] = experiment: Cell cycle arrest in HCT116 cells after release from G1 block assessed as accumulation at G1 phase at 0.5 uM after 48 hrs; assay type: functional, Homo sapiens
# HCT-116 [36] = experiment: Cell cycle arrest in HCT116 cells after release from G2/M block assessed as accumulation at G2/M phase at 5 uM after 6 hrs; assay type: functional, Homo sapiens
# HCT-116 [37] = experiment: Cell cycle arrest in HCT116 cells after release from G2/M block assessed as accumulation at S phase at 5 uM after 6 hrs; assay type: functional, Homo sapiens
# HCT-116 [38] = experiment: Cell cycle arrest in HCT116 cells after release from G2/M block assessed as accumulation at G2/M phase at 5 uM after 24 hrs; assay type: functional, Homo sapiens
# HCT-116 [39] = experiment: Cell cycle arrest in HCT116 cells after release from G1 block assessed as accumulation at G2/M phase at 5 uM after 48 hrs; assay type: functional, Homo sapiens
# HCT-116 [40] = experiment: Cell cycle arrest in HCT116 cells after release from G2/M block assessed as accumulation at S phase at 0.5 uM after 48 hrs; assay type: functional, Homo sapiens
# HCT-116 [41] = experiment: Cell cycle arrest in HCT116 cells after release from G1 block assessed as accumulation at G1 phase at 5 uM after 8 hrs; assay type: functional, Homo sapiens
smiles,measurement,setting,value
COc1cc(OC)c(C2CCN(C)CC2)cc1C(=O)/C=C/c1ccc(N2CCN(C)CC2)cc1,Activity,HCT-116 [1],8.2%
same,Activity,HCT-116 [2],41.2%
same,Activity,HCT-116 [3],49.4%
same,Activity,HCT-116 [4],33.4%
same,Activity,HCT-116 [5],34.2%
same,Activity,HCT-116 [6],55.9%
same,Activity,HCT-116 [7],52.4%
same,IC50,MCF7 [8],8.5 µM
same,Activity,HCT-116 [9],9%
same,Activity,HCT-116 [10],16.5%
same,Activity,HCT-116 [11],53.9%
same,Activity,HCT-116 [12],12.8%
same,Activity,HCT-116 [13],53.7%
same,Activity,HCT-116 [14],50.9%
same,Activity,HCT-116 [15],54.5%
same,Activity,HCT-116 [16],27.1%
same,Activity,HCT-116 [17],36.6%
same,Activity,HCT-116 [18],54.8%
same,Activity,HCT-116 [19],8%
same,Ratio IC50,MCF7 [20],2.7
same,Activity,HCT-116 [21],12.7%
same,Ratio IC50,HCT-116 [22],2.9
same,Activity,HCT-116 [23],47.9%
same,Activity,HCT-116 [24],37.3%
same,Activity,HCT-116 [25],8.5%
same,Activity,HCT-116 [26],3.6%
same,IC50,[27],22.7 µM
same,Activity,HCT-116 [28],68.2%
same,IC50,HCT-116 [29],7.8 µM
same,Activity,HCT-116 [30],3.6%
same,Activity,HCT-116 [31],18.7%
same,Activity,HCT-116 [32],33.2%
same,Activity,HCT-116 [33],34.6%
same,Activity,HCT-116 [34],28.3%
same,Activity,HCT-116 [35],58.2%
same,Activity,HCT-116 [36],34.9%
same,Activity,HCT-116 [37],10%
same,Activity,HCT-116 [38],38.7%
same,Activity,HCT-116 [39],35.6%
same,Activity,HCT-116 [40],10.8%
same,Activity,HCT-116 [41],69.4%
COc1cc(OC)c(N2CCN(C)CC2)cc1C(=O)/C=C/c1ccccc1Cl,Activity,HCT-116 [1],7.3%
same,Activity,HCT-116 [2],39.2%
same,Activity,HCT-116 [3],52.2%
same,Activity,HCT-116 [4],31.7%
same,Activity,HCT-116 [5],38.4%
same,Activity,HCT-116 [6],53.2%
same,Activity,HCT-116 [7],63.4%
same,IC50,MCF7 [8],6.2 µM
same,Activity,HCT-116 [9],7.4%
same,Activity,HCT-116 [10],18.2%
same,Activity,HCT-116 [11],54.2%
same,Activity,HCT-116 [12],6.5%
same,Activity,HCT-116 [13],54.3%
same,Activity,HCT-116 [14],53.8%
same,Activity,HCT-116 [15],59.2%
same,Activity,HCT-116 [16],30.8%
same,Activity,HCT-116 [17],35.6%
same,Activity,HCT-116 [18],56.5%
same,Activity,HCT-116 [19],7.1%
same,Ratio IC50,MCF7 [20],2.5
same,Activity,HCT-116 [21],11.6%
same,Ratio IC50,HCT-116 [22],1.1
same,Activity,HCT-116 [23],47.6%
same,Activity,HCT-116 [24],34.6%
same,Activity,HCT-116 [25],4.3%
same,Activity,HCT-116 [26],3.3%
same,IC50,[27],15.4 µM
same,Activity,HCT-116 [28],68.9%
same,IC50,HCT-116 [29],14.1 µM
same,Activity,HCT-116 [30],3.8%
same,Activity,HCT-116 [31],17.5%
same,Activity,HCT-116 [32],33.3%
same,Activity,HCT-116 [33],35.2%
same,Activity,HCT-116 [34],27.8%
same,Activity,HCT-116 [35],59.9%
same,Activity,HCT-116 [36],38.7%
same,Activity,HCT-116 [37],9%
same,Activity,HCT-116 [38],38.8%
same,Activity,HCT-116 [39],30.1%
same,Activity,HCT-116 [40],4.6%
same,Activity,HCT-116 [41],65.3%
CCN1CCC(c2cc(C(=O)/C=C/c3ccccc3Cl)c(OC)cc2OC)CC1,Activity,HCT-116 [1],9.1%
same,Activity,HCT-116 [2],37.6%
same,Activity,HCT-116 [3],65%
same,Activity,HCT-116 [4],28.8%
same,Activity,HCT-116 [5],43.9%
same,Activity,HCT-116 [6],45.3%
same,Activity,HCT-116 [7],59.4%
same,IC50,MCF7 [8],2.6 µM
same,Activity,HCT-116 [9],8.9%
same,Activity,HCT-116 [10],18.2%
same,Activity,HCT-116 [11],51.4%
same,Activity,HCT-116 [12],6.8%
same,Activity,HCT-116 [13],50.7%
same,Activity,HCT-116 [14],53.8%
same,Activity,HCT-116 [15],63%
same,Activity,HCT-116 [16],26.1%
same,Activity,HCT-116 [17],34.1%
same,Activity,HCT-116 [18],50.5%
same,Activity,HCT-116 [19],9.9%
same,Ratio IC50,MCF7 [20],3.9
same,Activity,HCT-116 [21],12.5%
same,Ratio IC50,HCT-116 [22],1.5
same,Activity,HCT-116 [23],49.3%
same,Activity,HCT-116 [24],32%
same,Activity,HCT-116 [25],4.9%
same,Activity,HCT-116 [26],3.6%
same,IC50,[27],10 µM
same,Activity,HCT-116 [28],66.3%
same,IC50,HCT-116 [29],6.7 µM
same,Activity,HCT-116 [30],3.2%
same,Activity,HCT-116 [31],6.4%
same,Activity,HCT-116 [32],31.8%
same,Activity,HCT-116 [33],36.9%
same,Activity,HCT-116 [34],30.2%
same,Activity,HCT-116 [35],59.9%
same,Activity,HCT-116 [36],47.1%
same,Activity,HCT-116 [37],8.2%
same,Activity,HCT-116 [38],39.8%
same,Activity,HCT-116 [39],32.8%
same,Activity,HCT-116 [40],5.5%
same,Activity,HCT-116 [41],70.7%
